Shown are actives, neighbours in structure and some others; about 3% of the full set was active somewhere.
UBC13 inh: inhibitors of human UBC13 polyubiquitin chain formation | P61088 | TR-FRET | inhibition, % at 20 µM | 330,000 tested, 0.47% active | AID 485273; in the data active means inhibition above about 45%, passing the limit was not always enough
hiPSC survival: hiPSC single-cell survival enhancement; ATPlite luminescence; 100% = ROCK inhibitor wells, 0% = DMSO; survival enhancement, % at 20 µM; 360,000 tested, 0.044% active; in the data active means survival enhancement above about 18%;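 further: cells exposed to compounds for 16 hours before the ATP read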
Exocytosis inh: lytic granule exocytosis inhibition. TALL-104 LAMP-1 surface exposure, flow cytometry; cells stimulated with thapsigargin and PMA. inhibition, % at 10 µM. 360,000 tested, 0.66% active. AID 651702;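 active means inhibition above about 55%, limit read from the data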
beta cell repl: inducers of beta-cell replication in MIN6 cells. MIN6 cells proliferation, ATPlite luminescence, 48 h; cells starved in 0.2% serum; 100% = growth in 10% serum. proliferation, % at 10 µM. 330,000 tested, 0.29% active;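 active means compounds whose signal lies at least 3.5 SD above the mean of all wells on their plate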;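 further: 0% = DMSO-treated cells in low-serum medium and 100% = 10% serum control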
Apaf1 inhib: inhibitors of human Apaf-1 apoptosome; O14727; reconstituted apoptosome caspase-3 activity, DEVD-Rh110 fluorescence; inhibition, % at 20 µM; 330,000 tested, 0.71% active; AID 489030; active means inhibition of at least 40% at 20 µM;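 further: plate controls were DMSO wells for no effect and DEVD-CHO caspase inhibitor wells for full effect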
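System: reconstituted apoptosome with Apaf-1, cytochrome c, caspase-9, procaspase-3, dATP; Signal: Rh110 fluorescence intensity; Schedule: 30 min compound preincubation, 50 min activation, room temperature; Reagent: cytochrome c trigger plus (Z-DEVD)2-Rh110 caspase-3 substrate.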
MPTP block: inhibitors of mitochondrial permeability transition pore. isolated mouse mitochondria, Ca2+ swelling absorbance, 30 min. AID 602449. inhibition, % at 10 µM. 360,000 tested, 1.4% active;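 active means inhibition of 50% or more, scaled per plate between neutral and stimulator controls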;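 further: 0% = DMSO wells given calcium and 100% = 1 mM EGTA wells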
Rh123 counter: mitochondrial membrane potential, counter-screen; inhibition, % at 10 µM; isolated mitochondria, Rhodamine 123 fluorescence; 5,000 tested, 78% active; AID 624504; shares compounds with MPTP block; in the data active means inhibition above about 22%;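 further: 0% = DMSO vehicle and 100% = positive control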
MPTP swell DR: MPTP inhibition, dose response swelling confirmation; shares compounds with MPTP block; isolated mitochondria swelling, absorbance; IC50, µM; 780 tested, 58% active; in the data active means IC50 below about 20 µM
MPTP counter DR: active in counter-screen for permeability transition pore inhibitors; IC50, µM; 780 tested, 49% active; shares compounds with MPTP block; isolated mitochondria counterscreen, fluorescence read-out; in the data active means IC50 below about 80 µM
Active calls of the source: *; / = no result shown.

SMILES | UBC13 inh | hiPSC survival | Exocytosis inh | beta cell repl | Apaf1 inhib | MPTP block | Rh123 counter | others
COc1cccc(NC(=O)CN2C(=O)COc3ccc(S(=O)(=O)N4CCCCCC4)cc32)c1 | 4 | 0 | -2 | -6 | 3 | 0 | /
O=C(OCCOc1cccc(Cl)c1)c1ccc2ncsc2c1 | 8 | 2 | 49 | -4 | 18 | 0 | /
CC(=O)c1c(C)[nH]c(C(=O)OCCCCN2C(=O)c3ccccc3C2=O)c1C | 8 | -1 | 8 | -5 | 14 | 103* | 91*
Nc1cccc(-c2c[nH]c3ncc(-c4cccnc4)cc23)c1 | / | 14 | 1 | / | / | -2 | /
Cc1ccc(OCC(O)CN2CCC(Cc3ccccc3)CC2)c(C)c1 (stereo not drawn) | 10 | -1 | 6 | -4 | 2 | 3 | /
CC1(c2nnnn2-c2ccc3c(c2)OCCO3)CCC(=O)N1C1CC1 (stereo not drawn) | / | 1 | -4 | / | / | 1 | /
COc1ccc(-c2cc3ccccc3n2CC(O)CNCCO)cc1 (stereo not drawn) | 16 | -5 | -4 | -5 | 10 | 54* | -18 | MPTP swell DR=10*;MPTP counter DR=>80
Cc1cccc(N=C2NC(=O)S/C2=C\c2ccco2)c1 | -15 | 0 | 5 | -5 | 15 | 71* | 54*
Cc1ccc(-n2c(SCC(=O)c3c(N)n(C4CC4)c(=O)[nH]c3=O)nnc2N2CCOCC2)cc1 | -3 | 0 | -1 | 1 | 3 | 0 | /
C[C@H](NC(=O)[C@@H]1CCCN1C(=O)[C@@H]1CCCN1C(=O)OC(C)(C)C)c1ccccc1 | / | 1 | 8 | / | / | 0 | /
Oc1c(Br)cc(Br)cc1/C=N/NC(=S)N[C@H]1CC2C=CC1C2 (stereo partly drawn) | -8 | 0 | -7 | -4 | 27 | 84* | 58*
OCCN1CCN(C2Cc3cc(Cl)ccc3Sc3ccc(Cl)cc32)CC1 (stereo not drawn) (tested in a mixture with another compound) | 34 | 4 | 18 | -5 | 10 | 84* | -11
CCCCNS(=O)(=O)c1ccc2nc(SCC(=O)Nc3sccc3C#N)[nH]c2c1 | 20 | -1 | 0 | -3 | 1 | 79* | -4 | MPTP swell DR=11*;MPTP counter DR=<2.5*
CN1C(=O)c2cccc(NCCCN3C(=O)c4ccccc4C3=O)c2C1=O | 2 | -1 | -3 | 0 | 9 | -2 | /
CSc1cccc(NC(=O)COC(=O)C2CCN(S(=O)(=O)c3ccccc3)CC2)c1 | 14 | 0 | 3 | 2 | -6 | -1 | /
O=C(CNC(=O)c1cccc(Cl)c1)Nc1ccc(F)c(F)c1F | -12 | -1 | -7 | -2 | 6 | 0 | /
CCCCNC(=S)Nc1ccc(C(F)(F)F)cc1 | -7 | 0 | 4 | -6 | 21 | 102* | 82*
CC(Sc1nc(N)cc(=O)[nH]1)C(=O)Nc1sc2c(c1C#N)CCCC2 (stereo not drawn) | -7 | 0 | -4 | -3 | 6 | 76* | 94*
COc1cc(C(=O)N(C)CC2CCN(CCc3cccc(C(F)(F)F)c3)CC2)ccc1C | 1 | -1 | 50 | -1 | 11 | 81* | 1 | MPTP swell DR=7.6*;MPTP counter DR=25*
COc1cccc(CNC(=O)CCN2C(=O)[C@@H]3Cc4ccccc4CN3C2=O)c1 | -6 | 0 | -16 | -1 | 15 | 0 | /
CC(CCc1ccccc1)NC(=O)COC(=O)c1cc(NS(=O)(=O)c2ccc(Cl)c([N+](=O)[O-])c2)ccc1O (stereo not drawn) | -18 | 3 | 15 | -6 | 16 | 100* | 89*
Cc1ccc2c(CC(=O)Nc3ccc4nc(N5CCOCC5)sc4c3)coc2c1 | / | 3 | 17 | / | / | 1 | /
CC1(C)Cc2ccccc2-c2nc(-c3ccccc3)oc(=O)c21 | -1 | 6 | -6 | -4 | 9 | 70* | -4 | MPTP swell DR=7.6*;MPTP counter DR=>80
c1ccc(CNc2ncnc3ccccc23)cc1 | 0 | 5 | -2 | -6 | -4 | 84* | 59*
O=C(Nc1cccc(S(=O)(=O)N2CCCCC2)c1)c1ccccc1NS(=O)(=O)c1ccc(F)cc1 | 24 | 0 | 45 | -6 | 8 | 96* | 81*
SMILES | UBC13 inh | hiPSC survival | Exocytosis inh | beta cell repl | Apaf1 inhib | MPTP block | Rh123 counter | others
CCN(C(=O)COC(=O)CSc1ccc(C(N)=O)cc1[N+](=O)[O-])C1CCCCC1 | 4 | 0 | -3 | 0 | 1 | 0 | /
CC(C)(C)c1ccc(COC(=O)Nc2ccc(F)cc2)cc1 | 7 | 0 | -6 | -2 | -11 | 4 | /
CC(C)(C)OC(=O)N1CCCC(C(=O)Nc2cccc(C(=O)NCCCCc3ccccc3)c2)C1 (stereo not drawn) | / | 4 | 2 | / | / | 2 | /
Cc1ccc(S(=O)(=O)Nc2ccccc2N2CCCCC2)cc1 | 14 | 6 | -9 | -4 | 12 | -1 | /
CCC(=O)Nc1nc2ccc([N+](=O)[O-])cc2s1 | -30 | 2 | -2 | -3 | -13 | 3 | /
Cc1cc(N(C(=O)c2ccco2)C(C(=O)NC2CCCCC2)c2ccccc2)ccc1-n1cnnn1 (stereo not drawn) | 4 | 2 | -4 | -2 | 0 | -1 | /
O=C(O)CCCCCN1C(=O)/C(=C\c2ccc(-c3ccc(Cl)cc3)o2)SC1=S | -93 | 0 | 87* | -6 | 1 | 88* | 47*
Cc1ccsc1CNS(=O)(=O)c1ccc(F)cc1 | -4 | 0 | 0 | 2 | 4 | -2 | /
CCCN(C(=O)Cc1csc(-c2ccccc2)n1)C1CCS(=O)(=O)C1 (stereo not drawn) | 5 | 1 | 1 | -1 | -8 | -1 | /
Cc1cc(C)n(-c2nc(NCCCN(C)C)c3c4c(sc3n2)CCCC4)n1 | 7 | 0 | 17 | -4 | -7 | -4 | /
O=S(=O)(c1ccc(F)c(F)c1F)N1CCN(c2ncnc3sccc23)CC1 | -5 | -2 | -9 | -6 | 9 | 68* | 87*
CN1CCN(NC(=O)Nc2cc(Cl)cc(Cl)c2)CC1 | -6 | 0 | -1 | -7 | 11 | 90* | 91*
CCOc1cc(CNCCc2ccc(S(N)(=O)=O)cc2)ccc1OCc1ccccc1 | / | -4 | 30 | / | / | 105* | 41*
COc1cc(CNc2ncnc3c2[nH]c2ccc(C)cc23)cc(OC)c1 | 9 | -1 | 56* | -3 | 13 | 86* | 83*
O=C1CC2CCCC(C1)S2=O (stereo not drawn) | / | 0 | 2 | / | / | 1 | /
Clc1ccc(CSc2nnc(-c3ccccn3)n2Cc2ccco2)cc1Cl | / | -2 | 0 | / | / | -2 | /
O=C(NNC(=O)c1ccc(S(=O)(=O)N2CCCCC2)cc1)c1ccc(F)cc1 | 10 | 0 | 3 | 0 | 0 | 3 | /
Brc1ccccc1OCCCCn1cnc2ccccc21 | 2 | 0 | 42 | -6 | 8 | 85* | 90*

From PubChem BioAssay
